Bioassay records: PubChem BioAssay, Sanford-Burnham Center for Chemical Genomics
In the library only some 0.72% were active in any assay of this set; here they are far more common.
mIAP block: mouse IAP inhibition; AID 2806; inhibition, % at 10 µM; purified mouse IAP, CDP-Star luminescence, 30 min; 0.2% of 330,000 active;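 active = inhibition of at least 40% at 10 µM in the primary screen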;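 note: plate controls were DMSO with enzyme for no effect and no enzyme wells for full effect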
hIAP act: human IAP activation; activation factor at 10 µM; P09923; AID 2524; 0.16% of 330,000 active; purified human IAP, CDP-Star luminescence, 30 min; stronger effect = higher value; 1 = vehicle-only enzyme, 0 = enzyme-free background;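 active = activation factor of the enzyme at least 2-fold when tested at 20 µM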
Target sequence (P09923 whole entry, looked up): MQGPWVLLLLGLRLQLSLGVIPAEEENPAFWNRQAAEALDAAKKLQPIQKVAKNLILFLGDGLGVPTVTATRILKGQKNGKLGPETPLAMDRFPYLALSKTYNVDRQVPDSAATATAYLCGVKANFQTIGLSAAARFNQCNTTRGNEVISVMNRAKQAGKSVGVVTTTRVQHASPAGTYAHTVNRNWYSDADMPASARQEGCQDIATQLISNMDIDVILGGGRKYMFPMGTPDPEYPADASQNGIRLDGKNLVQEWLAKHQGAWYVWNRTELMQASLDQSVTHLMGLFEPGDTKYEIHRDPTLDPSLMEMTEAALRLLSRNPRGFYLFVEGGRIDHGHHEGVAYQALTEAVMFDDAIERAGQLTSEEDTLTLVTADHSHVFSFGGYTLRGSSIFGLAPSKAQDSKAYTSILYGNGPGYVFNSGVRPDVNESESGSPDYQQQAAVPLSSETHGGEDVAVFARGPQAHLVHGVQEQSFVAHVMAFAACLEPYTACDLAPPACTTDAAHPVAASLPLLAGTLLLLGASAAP
bIAP activator: increases bovine intestinal alkaline phosphatase activity | purified bovine IAP, CDP-star luminescence, 30 min; stronger effect = higher value; fold of DMSO-control signal, blank-subtracted | activation factor at 20 µM | 0.17% of 200,000 active;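 active = activation factor of 2 or more at 20 µM, a signal rise over negative controls twice the positive control's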
hIAP block: blocks human intestinal alkaline phosphatase. inhibition, % at 10 µM. 0.12% of 330,000 active. AID 2544. purified IAP, CDP-Star luminescence, 30 min. P09923;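 active = inhibition reaching a set limit with compound at 10 µM in the primary screen, cut at about 35% in these data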;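 note: plate controls were DMSO wells with enzyme for no effect and no-enzyme buffer wells for full effect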
mIAP activ: increases mouse intestinal alkaline phosphatase activity | muIAP, CDP-Star luminescence, 30 min; stronger effect = higher value; 1 = vehicle-only enzyme signal, 0 = enzyme-free wells | 0.24% of 330,000 active | AID 2805 | activation factor at 10 µM;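 active = activation factor of at least 2 at 20 µM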
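Assay system: mouse IAP enzyme; Reagent: CDP-Star chemiluminescent phosphatase substrate; Compound: DMSO-dissolved test compounds; Incubation: 30 min, room temperature; Technique: luminescence from enzymatic CDP-Star hydrolysis; Controls: DMSO-only wells and no-enzyme negative control.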
bIAP inh: blocks bovine intestinal alkaline phosphatase activity. 190,000 tested, under 10 active. AID 1019. inhibition, % at 20 µM. purified bovine IAP, CDP-star luminescence, 30 min;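 active = over 50% inhibition of intestinal alkaline phosphatase at 20 µM in the single-dose screen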
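test system = bovine IAP enzyme | medium = DEA buffer 100 mM, pH 9.8, with MgCl2 1.0 mM, ZnCl2 0.02 mM | detection = luminescence | dosing = single compound dose of 20 µM, 2% DMSO final | incubation = 30 min reaction at room temperature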
* = called active by the depositor; i = inactive; · = not tested or not shown.

SMILES | mIAP block | hIAP act | bIAP activator | hIAP block | mIAP activ | bIAP inh
Cc1ccc2c(c1)C(c1ccccc1)N(C(=O)c1ccc3c(c1)OCO3)CC(=O)N2 (stereo unspecified) | -5.0 | 1.07 | · | -7.0 | 1.05 | ·
O=C1C(Nc2ccccc2)=C(N2CCCCC2)C(=O)c2ccccc21 | -0.3 | 0.961 | 0.8 | 3.9 | 1 | 15.9
Cc1nn(-c2ccccc2)c(C)c1/C=C/C(=O)OCC(=O)Nc1ccc(S(N)(=O)=O)cc1 | 6.4 | 0.846 | · | 15.4 | 0.936 | ·
O=C(NCCc1ccccc1)c1n[nH]c2ccccc12 | -2.4 | 0.807 | 2* | 19.3 | 1.02 | -96.0
O=C(NCc1ccccc1)NCC12CC3CC(CC(C3)C1)C2 | -110.7 | 1.21 | 1 | -21.4 | 2.11* | -0.8
Cc1ccsc1C(=O)Nc1ccc2c(c1)OCCO2 | -4.2 | 0.942 | 2.1* | 5.8 | 1.04 | -109.9
O=C(O)c1ccc(CS(=O)c2cccc(C(F)(F)F)c2)o1 (stereo unspecified) | 0.2 | 0.735 | 3.2* | 26.5 | 0.998 | -223.5
O=C(Nc1ccc(Oc2ccc(NC(=O)Nc3ccccc3Cl)cc2)cc1)Nc1ccccc1Cl | -102.1 | 1.01 | · | -0.7 | 2.02* | ·
CCOC(=O)c1ccc(Nc2ncnc3nc[nH]c23)cc1 | 4.0 | 1.78 | 1.2 | -77.6 | 0.96 | -15.6
COc1ccc2oc(=O)c(C(=O)C[n+]3cccc(C)c3)cc2c1 | 18.3 | 1.02 | 1 | -2.0 | 0.817 | -1.2
CCc1ccc(N2C(=O)C(Cl)=C(Nc3ccc(C(=O)N4CCCC4)cc3)C2=O)cc1 | -0.3 | 0.966 | · | 3.4 | 1 | ·
Cn1nccc1C(=O)N1CCCC(N2CCN(c3cccc(C(F)(F)F)c3)CC2)C1 (stereo unspecified) | 0.0 | 1.03 | · | -3.5 | 1 | ·
O=C(NCc1ccc(Cl)cc1)C1CCN(c2nnc(N3CCCC3=O)s2)CC1 | -2.5 | 0.909 | · | 9.1 | 1.02 | ·
O=C(Nc1ccccc1)Nc1ccccc1Br | -52.5 | 1.17 | 1 | -16.5 | 1.52 | -1.6
O=C(NN=Cc1ccc(O)cc1)c1ccccc1NS(=O)(=O)c1cccs1 | -3.3 | 1.08 | · | -8.1 | 1.03 | ·
Cc1ccc(CN(C)C(=O)CN2C(=O)NC(c3ccccc3)(c3ccccc3)C2=O)c(C)c1 | -6.7 | 0.937 | · | 6.3 | 1.07 | ·
COc1ccc(C(=O)/C(=C/c2cccs2)c2nc3ccccc3o2)cc1 | 45.5* | 0.881 | 1 | 11.9 | 0.545 | -1.8
COc1cccc(CNS(=O)(=O)c2cccc(S(=O)(=O)N3CCOCC3)c2)c1 | -8.0 | 1.01 | 0.9 | -0.9 | 1.08 | 10.0
Cc1cccc(NC(=O)C2C(c3ccccc3)C2(Cl)Cl)c1 (stereo unspecified) | -146.6 | 1.2 | 1 | -19.6 | 2.47* | 1.4
COc1ccc(-c2nc3ccccc3n2Cc2ccccc2)cc1 | 2.6 | 1.17 | 3* | -16.7 | 0.974 | -196.4
Cc1ccc(NC(=O)c2nc[nH]c2C(=O)NCCCNC(=O)c2[nH]cnc2C(=O)Nc2ccc(C)cc2)cc1 | -3.3 | 1.35 | · | -35.4 | 1.03 | ·
O=C(Nc1ccc(F)cc1)Nc1cccc(Br)c1 | -198.9 | 1.01 | · | -1.0 | 2.99* | ·
C=CCSc1nnc(NC(=O)C2CC(=O)N(Cc3ccc(C)cc3)C2)s1 (stereo unspecified) | 8.5 | 1.04 | · | -4.2 | 0.915 | ·
Cc1cccc(C(=O)N/N=C/c2ccc[nH]2)c1 | 40.4* | 0.954 | 1 | 4.6 | 0.596 | 2.4
S=C(NCc1ccccc1)Nc1cccc(Cl)c1 | -127.1 | 1.08 | 0.9 | -8.5 | 2.27* | 7.5
SMILES | mIAP block | hIAP act | bIAP activator | hIAP block | mIAP activ | bIAP inh
O=C(COC(=O)C1CCCCC1)Nc1ccc(S(=O)(=O)N2CCOCC2)cc1 | -0.9 | 0.963 | 1 | 3.7 | 1.01 | -4.2
COc1cccc(NS(=O)(=O)c2cn(C)c(=O)n(C)c2=O)c1 | -6.1 | 0.844 | 5.1* | 15.6 | 1.06 | -408.6
Cc1noc(C)c1COC(=O)c1ccc(-c2nc3ccccc3s2)s1 | 42.2* | 1.01 | 1 | -1.5 | 0.578 | 2.4
C=CCn1c(=O)/c(=C/c2ccc(C)o2)s/c1=C(/C#N)C(=O)c1ccccc1 | 41.6* | 0.808 | 0.8 | 19.2 | 0.584 | 19.1
Cc1ccc(NC(=Nc2ccc(Br)cc2)N2CCOCC2)cc1C | -36.2 | 1.06 | · | -5.6 | 1.36 | ·
Oc1cc(O)cc(/C=C/c2ccc(O)c(O)c2)c1 | 78.2* | 0.942 | · | 5.8 | 0.218 | ·
CCc1c(C)sc(NC(=O)c2ccoc2C)c1C(N)=O | 11.2 | 1.2 | · | -19.8 | 0.888 | ·
COc1cc(C(=O)Nc2nc3ccccc3[nH]2)ccc1OC(F)F | -0.2 | 1.2 | · | -20.3 | 1 | ·
O=C1c2c(O)cc(O)cc2O[C@@]12c1c(cc(O)c3c1O[C@H](c1ccc(O)cc1)[C@@H](O)C3)O[C@@H]2c1ccc(O)cc1 | 41.2* | 0.926 | 1 | 7.4 | 0.588 | 1.2
CCOc1ccc2nc(SCC(=O)NCC3CCCO3)c(C#N)cc2c1 (stereo unspecified) | 0.0 | 0.894 | · | 10.6 | 1 | ·
S=C(NCc1ccccn1)Nc1cccc(Cl)c1 | -17.2 | 0.94 | 1 | 6.0 | 1.17 | 4.4
CC(=O)Nc1cccc(-c2cnc(N)c(C(=O)c3cccnc3)n2)c1 | -8.4 | 1.15 | · | -14.8 | 1.08 | ·
Cc1nc2ccc(NC(=O)c3ccc([N+](=O)[O-])cc3)cc2[nH]1 | -5.4 | 1.3 | · | -29.9 | 1.05 | ·
CC(C1CC2CCC1C2)N1CC(O)=C(c2nc3ccccc3[nH]2)C1=N (stereo unspecified) | -3.5 | 1.84 | · | -83.7 | 1.03 | ·
COc1ccc(/C=C/C(=O)c2ccc(C)c([N+](=O)[O-])c2)cc1O | 17.9 | 0.867 | 0.8 | 13.3 | 0.821 | 23.9
CC(=O)C1=C(C)NC(SCC(=O)c2ccc(Cl)c(Cl)c2)=C(C#N)C1c1ccco1 (stereo unspecified) | 19.6 | 0.65 | 1 | 35.0* | 0.804 | 3.3
CCOC(=O)c1c(C)n(-c2ccc(C)cc2)c2ccc(OCC(O)CNCCCO)cc12 (stereo unspecified) | -0.1 | 1.02 | 2* | -2.5 | 1 | -99.0
COc1cc2nc(SCC(=O)NCCc3ccccc3)n(Cc3ccco3)c(=O)c2cc1OC | 12.4 | 0.956 | 2* | 4.4 | 0.876 | -95.5
c1ccc2[nH]c(SCc3cn4ccccc4n3)nc2c1 | -6.0 | 1.46 | 1.4 | -46.0 | 1.06 | -40.9
O=C(NNC(=O)c1cc2ccccc2cc1O)Nc1ccc(Br)cc1 | 10.6 | 1.14 | · | -13.5 | 0.894 | ·
CCN(C(=O)COC(=O)c1ccc2c(c1)OCO2)c1c(N)n(Cc2ccccc2)c(=O)[nH]c1=O | -0.7 | 1.04 | · | -4.3 | 1.01 | ·
CC(C)(C)c1ccc(NC(=O)Nc2ccc(OCC(=O)N3CCOCC3)cc2)cc1 | -107.8 | 1.05 | 1.3 | -5.1 | 2.08* | -29.3
Cc1ccc(-n2c(-c3ccc(Cl)cc3)n[nH]c2=S)c(C)c1 | 3.9 | 0.894 | · | 10.6 | 0.961 | ·
COC(=O)c1ccc(NC(=S)NC2CC2)cc1 | -6.2 | 0.914 | 1 | 8.6 | 1.06 | -2.3
Cn1nc(C(=O)NC2CCCCC2)c2ccccc2c1=O | 3.9 | 0.875 | 1 | 12.5 | 0.961 | 3.5
